Assay results gathered from unrelated publications.
Compare with care: the assays were run in different laboratories.
Effect on: cell growth or viability

SMILES	cell line	method	tested at	time	endpoint	value
C/C1=C/C(=O)O[C@@H]2C[C@@H](CC[C@H](C)/C=C\C=C\CC1)O[C@@](O)([C@@H]1CSC(=O)N1Cc1ccccc1)C2	MDA-MB-231	MTT		72 h	IC50	2720 nM
COc1c2c(cc3c1OCO3)[C@]13C=C[C@H](OC)C[C@@H]1[N@](C2)C[C@H]3OC(=O)c1ccco1	MRC5	WST-1			IC50	> 10000 nM
O=C(c1ccc(F)cc1)c1c[nH]c2ncc(-c3ccnc(N4CCOCC4)c3)cc12	MRC5	MTT	10 µM	48 h	viability	89.4%
COc1cc2c(cc1OS(N)(=O)=O)CC[C@@H]1[C@@H]2CC[C@]2(C)[C@@H](OS(N)(=O)=O)CC[C@@H]12	MDA-MB-231				GI50	290 nM
O=C(c1ccc(F)cc1)c1c[nH]c2ncc(-c3ccc(N4CCNCC4)nc3)cc12	MRC5	MTT	10 µM	48 h	viability	89.4%
N.N.[Cl][Pt][Cl]	BEL-7404	MTT		48 h	IC50	13100 nM
COc1cc2c(cc1OS(N)(=O)=O)CCN(Cc1cc(Br)c(OC)c(OC)c1)C2	MDA-MB-231	WST-1		96 h	GI50	30 nM
CO[C@]1([C@@H]2CSC(=O)N2C2CCCC2)C[C@H]2C[C@@H](CC[C@H](C)/C=C\C=C\CC/C(C)=C\C(=O)O2)O1	MDA-MB-231	MTT		72 h	IC50	5070 nM
CCCS(=O)(=O)Nc1ccc(F)c(C(=O)c2c[nH]c3ncc(Cl)cc23)c1F	A-375				EC50	30 nM
O=C(c1ccc(F)cc1)c1c[nH]c2ncc(-c3ccc(N4CCOCC4)nc3)cc12	MRC5	MTT	10 µM	48 h	viability	68.1%
CO[C@]1([C@@H]2CSC(=O)N2CCCO)C[C@H]2C[C@@H](CC[C@H](C)/C=C\C=C\CC/C(C)=C\C(=O)O2)O1	MDA-MB-231	MTT		72 h	IC50	> 50000 nM
O=C(O)CCn1cc(C(=O)c2ccc(F)cc2)c2cc(-c3ccc(N4CCNCC4)nc3)cnc21	MRC5	MTT	10 µM	48 h	viability	77.7%
Cl.O[C@]12C=C(c3nccc4c3[nH]c3ccccc34)[C@@H]3CCN(CCCC/C=C\CC1)C[C@@]31C[C@@H]3/C=C\CCCCN3[C@H]12	LLC-PK11	neutral red		48 h	IC50	0.69 µg/mL
